How the values were obtained:
Type in all cases: functional
Meriones unguiculatus [1] = experiment: Percent reduction of Haemonchus contortus in immunosuppressed jird (Meriones unguiculatus) when CDP administered 2.75 mg/jird orally
Summary of the method: (§1)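 Jirds were immunosuppressed via medicated food; 5 days later each got ~1000 exsheathed infective H. contortus larvae (pre-incubated 1 h in Earle's balanced salt solution) per os. The strain was maintained in sheep. Jirds were randomized by cage (3/group) on day 10 post-inoculation. Compound was suspended in 17% DMSO/83% carboxymethylcellulose and given orally in 0.2 mL, with vehicle-only controls. Worms were recovered after 5 h incubation at 37 °C, fixed in formaldehyde and counted under a dissecting microscope. Percent clearance = (mean control − mean treated)/mean control × 100.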

Meriones unguiculatus [2] = experiment: Percent reduction of Haemonchus contortus in immunosuppressed jird (Meriones unguiculatus) when CDP administered 5.75 mg/jird orally; summary of the method: as §1
Meriones unguiculatus [3] = experiment: Percent reduction of Haemonchus contortus in immunosuppressed jird (Meriones unguiculatus) when CDP administered 0.11 mg/jird orally; summary of the method: as §1
Meriones unguiculatus [4] = experiment: Percent reduction of Haemonchus contortus in immunosuppressed jird (Meriones unguiculatus) when CDP administered 0.33 mg/jird orally; summary of the method: as §1
Meriones unguiculatus [5] = experiment: Percent reduction of Haemonchus contortus in immunosuppressed jird (Meriones unguiculatus) when CDP administered 1 mg/jird orally; summary of the method: as §1
Meriones unguiculatus [6] = experiment: Percent reduction of Haemonchus contortus in immunosuppressed jird (Meriones unguiculatus) when CDP administered 3 mg/jird orally; summary of the method: as §1

Structure (SMILES)	Reduction (Meriones unguiculatus [1]) [%]	Reduction (Meriones unguiculatus [2]) [%]	Reduction (Meriones unguiculatus [3]) [%]	Reduction (Meriones unguiculatus [4]) [%]	Reduction (Meriones unguiculatus [5]) [%]	Reduction (Meriones unguiculatus [6]) [%]
CC(C)C[C@H]1C(=O)O[C@H](Cc2ccccc2)C(=O)N(C)[C@@H](CC(C)C)C(=O)O[C@@H]2CCN(C2=O)[C@@H](CC(C)C)C(=O)O[C@H](Cc2ccccc2)C(=O)N(C)[C@@H](CC(C)C)C(=O)O[C@H](C)C(=O)N1C	69	89	–	–	–	–
CC(C)C[C@H]1C(=O)O[C@H](Cc2ccccc2)C(=O)N(C)[C@@H](CC(C)C)C(=O)O[C@H](C)C(=O)N(C)[C@@H](CC(C)C)C(=O)O[C@H](Cc2ccccc2)C(=O)N(C)[C@@H](CC(C)C)C(=O)O[C@H](C)C(=O)N1C	–	–	100	–	–	–
CC(C)C[C@H]1C(=O)O[C@H](Cc2ccccc2)C(=O)N(C)[C@@H](CC(C)C)C(=O)OC2CCCCN(C2=O)[C@@H](CC(C)C)C(=O)O[C@H](Cc2ccccc2)C(=O)N(C)[C@@H](CC(C)C)C(=O)O[C@H](C)C(=O)N1C (stereo partly specified)	–	–	91	99	100	100
CC(C)C[C@H]1C(=O)O[C@H](Cc2ccccc2)C(=O)N(C)[C@@H](CC(C)C)C(=O)OC2CCCN(C2=O)[C@@H](CC(C)C)C(=O)O[C@H](Cc2ccccc2)C(=O)N(C)[C@@H](CC(C)C)C(=O)O[C@H](C)C(=O)N1C (stereo partly specified)	–	–	36	75	89	99
